Assay outcomes (PubChem)
Most compounds without a hit are left out; they make up all but 3.9% or so of the library.
HCV NS3 hel inh = inhibitors of HCV NS3 helicase, primary screen, biochemical, Cy5 molecular beacon fluorescence. 290,000 tested, 0.56% active. NS3 helicase DNA unwinding. AID 1800, 2009. inhibition, % at 10.9 µM;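 active means inhibition above the mean of all tested compounds plus 3 SD, set per campaign, cut at about 35% in these data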
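System: NS3 helicase fragment of HCV / Schedule: 1 h at 25 °C / Control set: DMSO alone as 0% and 110 µM thioflavine S as 100% / Reagent: Cy5/quencher beacon DNA duplex and ATP to start / Technique: Cy5 fluorescence / Replication: singlicate / Evaluation: % inhibition of end-to-start signal ratio versus controls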
DNA FID counter-1 = compounds displacing fluorescent DNA intercalator, primary screen, artefact control for HCV NS3 helicase inhibitor project, biochemical, FID fluorescence. DNA fluorescent intercalator displacement. inhibition, % at 7.9 µM. 290,000 tested, 0.17% active. AID 1845, 2009;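 further: higher means more ethidium bromide displaced from hairpin DNA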
core dimer inh = inhibitors of HCV core protein dimerization, primary screen, biochemical, TR-FRET, high-throughput; 300,000 tested, 0.33% active; AID 1899, 2009; TR-FRET GST/Flag-core106 dimerization, 1536-well; inhibition, % at 5 µM;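 active means inhibition above the mean of all tested compounds plus 3 SD, set per screening campaign, cut at about 45% in these data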
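Assay system: Tagged HCV core106 pair (GST and Flag) | Buffer or medium: KF-containing HEPES buffer, pH 7.45, DTT, CHAPS, BSA | Also added: Eu donor and XL665 acceptor anti-tag antibodies | Dosing: One concentration, 5 µM, in 0.5% DMSO | Timing: 4 h at 22.5 °C | Technique: TR-FRET 671 and 617 nm emission | Repeats: Singlicate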
HSF1 inhib = HSF1 inhibitors in luciferase reporter cells, primary screen, cell-based, NIH3T3, luminescence; AID 2098, 2009; activity change, negative = inhibition, % at 7.5 µM (by protocol); 300,000 tested, 0.77% active; NIH3T3-HGL HSE-luciferase, MG132-induced, luminescence 8 h; stronger effect = lower value;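 active means more than half of replicate wells show activity change below -50%, luminescence cut by over half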;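 further: luciferase reports HSF-1 transcriptional activity via heat shock element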
HSF-1 act = HSF-1 activators, primary screen, NIH3T3-HGL cells, MG132 stress, luminescence, single point. activation, % at 9 µM. NIH3T3-HGL HSF-1 luciferase reporter, 8 h; 100% = twice DMSO control signal. 300,000 tested, 1.7% active;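 active means mean replicate activation of at least 50% with a set share of replicates each reaching 50%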
HSP90 refold inh = HSP90 inhibitors, primary screen, cell lysate, luminescence; inhibition, % at 5.6 µM; Rabbit reticulocyte lysate, luciferase refolding luminescence, 3 h; AID 1789, 2009; 290,000 tested, 0.91% active;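 active means inhibition above the screen-wide mean plus 3 SD, computed separately per campaign, cut at about 16% in these data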;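 further: inhibitors lower the luminescence because luciferase stays unfolded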
NS3 hel confirm = HCV NS3 helicase inhibitors, retest, confirmation, biochemical, Cy5 molecular beacon fluorescence, triplicate. inhibition, % at 10.9 µM. shares compounds with HCV NS3 hel inh. NS3 helicase DNA unwinding. 1,600 tested, 31% active. AID 1943, 2009;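 active means inhibition above the mean of all tested compounds plus 3 SD, cutoff set per campaign, cut at about 36% in these data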
DNA FID counter-2 = compounds displacing fluorescent DNA intercalator, artefact control for HCV NS3 helicase inhibitor project, biochemical, FID fluorescence, triplicate. 1,600 tested, 4% active. shares compounds with HCV NS3 hel inh. DNA fluorescent intercalator displacement. inhibition, % at 7.9 µM;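 further: higher means more displacement of ethidium bromide from the DNA hairpin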
Of the large screens only hits and unclear results are named; the others gave an inactive call (follow-up assays come after a bar, where shown). Unless noted, no stated cut-off is given here; in the data, active means inhibition above about 37%; inactive means the rest.

O=c1cc2oc3cc(O)c(O)cc3c(-c3ccccc3O)c-2cc1O	HCV NS3 hel inh 51 (no result: core dimer inh, HSF1 inhib, HSF-1 act) | NS3 hel confirm 102 | DNA FID counter-2 inactive
C=CCNC(=O)CSc1nnc(-c2ccc(S(=O)(=O)N3CCCC3)cc2)n1C	HCV NS3 hel inh 47 | NS3 hel confirm inactive | DNA FID counter-2 inactive
Cc1cccc(Nc2nnc(SC/C(O)=C(\C#N)c3nc4ccccc4[nH]3)s2)c1C	HCV NS3 hel inh 48 | NS3 hel confirm inactive | DNA FID counter-2 inactive
N#CCSc1nc2sccc2c(=O)n1-c1ccccc1	HCV NS3 hel inh 37 | NS3 hel confirm inactive | DNA FID counter-2 inactive
O=C(C[C@H]1C(=O)N(Cc2ccccc2)C[C@@H]1Cc1ccccc1)Nc1ccccc1	none
COc1ccccc1Nc1cc(C)nc2c(C)ccc([N+](=O)[O-])c12	none
Cc1c(NC(=O)Cn2[nH]c(=O)c3ccccc3c2=O)c(=O)n(-c2ccccc2)n1C	none
COCCC(=O)N1CCC(Oc2ccc(C(=O)N3CCC[C@H]3CO)cc2)CC1	none (no result: core dimer inh)
CCOC(=O)c1c(N)sc(=S)c2c1CCC2	HCV NS3 hel inh 58 | NS3 hel confirm inactive | DNA FID counter-2 inactive
N=C1/C(=C\c2ccc(-c3cccc(Cl)c3)o2)C(=O)N=C2SC=C(c3ccccc3)N12	HCV NS3 hel inh 46 | NS3 hel confirm 80 | DNA FID counter-2 inactive
O=c1cc(-c2ccccc2Cl)oc2c([N+](=O)[O-])c(O)cc(O)c12	none
CC(C)COc1ccc(C(=O)N/C(=C\c2cccc([N+](=O)[O-])c2)C(=O)O)cc1	none
Cc1c(CC(=O)NCC(=O)O)c(=O)oc2cc3c(cc12)CCC(C)(C)O3	none
c1ccc2[nH]c(SCc3cscn3)nc2c1	none
Cc1nn(C(=O)N2CCOCC2)c(C)c1CN1C(=O)c2ccccc2C1=O	none
O=C(COc1ccc(/C=N/NC(=O)c2ccncc2)cc1)Nc1cccc([N+](=O)[O-])c1	none
C1CCC(C(CC2CCCCN2)C2CCCCC2)CC1 (stereo unspecified)	none
CCOC(=O)C1CCCN(C(=O)/C(=C/c2ccco2)NC(=O)c2ccccc2)C1 (stereo unspecified)	HCV NS3 hel inh 45 | NS3 hel confirm inactive | DNA FID counter-2 inactive
O=[N+]([O-])c1ccc(/C=C/c2ccc3cccc(O)c3n2)cc1	HCV NS3 hel inh 50 | NS3 hel confirm inactive | DNA FID counter-2 inactive
CCCn1cnc2sc(CC)cc2c1=O	none
Cc1c(Cl)cccc1NC(=O)CSc1sc2c(O)cc(=O)[nH]c2c1C#N	HCV NS3 hel inh 37 | NS3 hel confirm inactive | DNA FID counter-2 inactive
Cc1cccc(OCC(=O)Nc2cc(NC(=O)COc3cccc(C)c3)cc(C(=O)O)c2)c1	HCV NS3 hel inh 41 | NS3 hel confirm 63 | DNA FID counter-2 inactive
O=C(O)/C(CC(=O)c1ccc(Cl)cc1)=N/Nc1ccc([N+](=O)[O-])cc1[N+](=O)[O-]	HCV NS3 hel inh 38 | NS3 hel confirm 52 | DNA FID counter-2 56
O=C(Nc1ccccc1N1CCCC1)c1cccc(-c2cc3ccccc3oc2=O)c1	HCV NS3 hel inh 42 | NS3 hel confirm inactive | DNA FID counter-2 inactive
O=C(NCC1CCCO1)c1cccc(Oc2ccc([N+](=O)[O-])cc2)c1 (stereo unspecified)	none
Cc1cc2c(c(=O)o1)C(CCC1CCCCC1)C(C#N)=C(N)O2 (stereo unspecified)	HCV NS3 hel inh 39 | NS3 hel confirm inactive | DNA FID counter-2 inactive
COc1cccc(NC(=O)COC(=O)c2nc3nccc(C)n3n2)c1	none
O=C(C1=C[C@@H](C2CCCCC2)C[C@@H](OCCCCO)O1)N1CCN(Cc2ccc3c(c2)OCO3)CC1	none
CCCCOc1[nH]c2nc(-c3ccco3)n(Cc3ccco3)c(=N)c2c1C#N	HCV NS3 hel inh 39.0 | NS3 hel confirm inactive | DNA FID counter-2 inactive
COC(=O)C(CCSC)NS(=O)(=O)c1ccc(Cl)cc1 (stereo unspecified)	none
CC(CC(=O)O)CC(=O)Nc1cc(C(F)(F)F)cc(C(F)(F)F)c1 (stereo unspecified)	HCV NS3 hel inh 45 | NS3 hel confirm inactive | DNA FID counter-2 inactive
CC1(C)C2C(Cl)(Cl)C2(C)c2ccccc2N1C=O (stereo unspecified)	none
CCCC(C(=O)O)N1C(=O)/C(=C/c2cccn2C)SC1=S (stereo unspecified)	HCV NS3 hel inh 36 (no result: HSF1 inhib, HSF-1 act) | NS3 hel confirm 39 | DNA FID counter-2 inactive
CC(C)(C)C(=O)Nc1cccc(C(=O)c2cccc(NC(=O)C(C)(C)C)c2)c1	none
O=C1/C(=C\c2cc(Br)cc(Br)c2O)SC(=S)N1Cc1ccccc1	HCV NS3 hel inh 57 | NS3 hel confirm 75 | DNA FID counter-2 inactive
O=[N+]([O-])c1cc([N+](=O)[O-])c2oc(-c3ccccc3)c(Br)c2c1O	HCV NS3 hel inh 45, DNA FID counter-1 47 (no result: core dimer inh) | NS3 hel confirm 74 | DNA FID counter-2 68
CCOc1ccc(NC(=O)c2cc3cc4ccc(C)cc4nc3o2)cc1	HCV NS3 hel inh 47 | NS3 hel confirm inactive | DNA FID counter-2 inactive
CCOc1nc(C)ccc1-c1noc(-c2ccccn2)n1	none
CC(C)CC(c1nnnn1Cc1ccco1)N1CCN(C2CCCC2)CC1 (stereo unspecified)	none
COc1ccccc1COc1ccc2c(C)c(CC(=O)O)c(=O)oc2c1C	HCV NS3 hel inh 48 | NS3 hel confirm inactive | DNA FID counter-2 inactive
CCCCn1c(/C=C/c2ccco2)nc2ccccc21	HCV NS3 hel inh 44 | NS3 hel confirm inactive | DNA FID counter-2 inactive
Cc1cccc2nc(-c3ccco3)c(Nc3ccc4c(c3)OCO4)n12	HCV NS3 hel inh 40 | NS3 hel confirm inactive | DNA FID counter-2 inactive
CCOC(=O)N1CCC(NC(=O)CS(=O)Cc2nc(-c3ccc(Cl)cc3)oc2C)CC1 (stereo unspecified)	none
CC1CC/C(=C\c2ccc3c(c2)OCO3)C(=O)/C1=C/c1ccc2c(c1)OCO2 (stereo unspecified)	HCV NS3 hel inh 38, HSF-1 act 87 | NS3 hel confirm inactive | DNA FID counter-2 inactive
O=C(Nn1c(C2CCCCC2)nc2ccccc2c1=O)c1ccc([N+](=O)[O-])cc1Cl	none
